Data reported in ChEMBL document CHEMBL1132564, “Antitumor benzothiazoles. 7. Synthesis of 2-(4-acylaminophenyl)benzothiazoles and investigations into the role of acetylation in the antitumor activities of the parent amines” (J Med Chem, 1999).

What was measured:
MDA-MB-468 = test: In vitro antitumor activity against MDA-468 carcinoma cell line.; assay type: functional, cell-based; conditions: Homo sapiens
In short: (§1)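 MTT assay, 7-day format: 250–300 cells/well, adhered 24 h drug-free, then compound 1 pM–100 μM (n = 8), final DMSO <0.25%; RPMI 1640/10% FCS, 37 °C, 5% CO2. MTT added after exposure, 4 h, formazan dissolved in DMSO–glycine (4:1), absorbance 550 nm.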

MCF7 = test: In vitro antitumor activity against MCF-7 carcinoma cell line.; assay type: functional, cell-based; conditions: Homo sapiens; in short: as §1
NCI = test: In vitro antitumor activity against carcinoma cell lines by 2-day assay; assay type: functional, Homo sapiens
In short: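 NCI panel sulforhodamine B assay: line-specific seeding, 24 h drug-free, then five 10-fold dilutions (top 10^-4 M) for 2 days; growth inhibition from protein-stain optical density change; mean log GI50 across panel.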

Homo sapiens = test: In vitro concentration to reduce colony formation of human tumor xenografts to 30% of the control; assay type: functional
In short: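 Clonogenic colony-formation assay using cells from 22 human tumor xenografts, tested at 0.1, 1.0 and 10 μg/mL; colony inhibition expressed as T/C, with T/C < 30% scored active; IC70 concentration reported.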

Structure (SMILES) | IC50 (MDA-MB-468) [nM] | IC50 (MCF7) [nM] | Mean log GI50 (NCI) [M] | Mean IC70 (Homo sapiens) [µg/mL]
CC(=O)Nc1ccc(-c2nc3ccccc3o2)cc1 | > 10000 | > 10000 | -4.27 | –
O=C(Nc1ccc(-c2nc3ccccc3s2)cc1)C(Cl)Cl | > 100 | > 100 | – | –
O=C(Nc1ccc(-c2nc3ccccc3s2)cc1)C(F)(F)F | > 100 | > 10 | – | –

Now from value to molecule, other results behind:

IC50 (MDA-MB-468) [nM] | IC50 (MCF7) [nM] | Structure (SMILES) | Mean log GI50 (NCI) [M] | Mean IC70 (Homo sapiens) [µg/mL]
> 100 | > 10 | CC(=O)Nc1ccc(-c2nc3ccccc3s2)cc1Cl | -4.54 | –
> 100 | > 10 | O=C(CCl)Nc1ccc(-c2nc3ccccc3s2)cc1 | -5.7 | 3.5
> 100 | > 100 | CC(=O)Nc1ccc(-c2nc3ccccc3s2)cc1I | -4.7 | –
> 1000 | > 10000 | CC(=O)N(C(C)=O)c1ccc(-c2nc3ccccc3s2)cc1Cl | – | –
